Bounds are passed on as bounds.

From ChEMBL document CHEMBL4014298, “Discovery of a series of 8-(1-phenylpyrrolidin-2-yl)-6-carboxamide-2-morpholino-4H-chromen-4-one as PI3Kβ/δ inhibitors for the treatment of PTEN-deficient tumours” (Bioorg Med Chem Lett, 2017) come the findings set out here.

The nature of data set [1]: Lipophilicity, log D of the compound at pH 7.4. The note with it: buffer.
Data set [2] in a line: AUC in mouse at 30 umol/kg, po. Conditions: in vivo. It counts as ADME.
The nature of data set [3]: Inhibition of PI3Kalpha mutant in human BT474 cells assessed as decrease in AKT phosphorylation at Thr308 after 2 hrs. Conditions: BT-474, 2 h. The format is cell-based.
Data set [4] is described as follows: Intrinsic clearance in human hepatocytes assessed per million cells. The format is ADME, cell-based, Hepatocyte. The note with it: read-out: CLH.
The target in data set [5] is T1, Phosphatidylinositol 4,5-bisphosphate 3-kinase catalytic subunit beta isoform (Homo sapiens, UniProt P42338). Briefly: Inhibition of PI3Kbeta in PTEN-deficient human MDA-MB-468 cells assessed as decrease in AKT phosphorylation at Ser473 measured after 2 hrs.
The nature of data set [6]: Apparent permeability across apical to basolateral side in human Caco2 cells. Conditions: Caco-2. (In general: Caco-2 cells form a polarised layer with tight junctions and transporters.)
The species entered for data set [7] is Homo sapiens. Briefly: Selectivity ratio of IC50 for PI3Kalpha mutant in human BT474 cells to IC50 for PI3Kbeta in PTEN-deficient human MDA-MB-468 cells. The format is cell-based. An outline of the steps: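 Ratio of two cellular IC50s. PI3Kα IC50 is from inhibition of AKT Thr308 phosphorylation in PIK3CA-mutant human breast ductal carcinoma BT474 cells. PI3Kβ IC50 is from inhibition of AKT Ser473 phosphorylation in PTEN-null breast adenocarcinoma MDA-MB-468 cells.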

Data set [8] has as its target T1, Phosphatidylinositol 4,5-bisphosphate 3-kinase catalytic subunit beta isoform. Briefly: Inhibition of recombinant human PI3Kbeta using PIP2 as substrate preincubated for 20 mins followed by substrate addition measured after 80 mins in presence of ATP by Kinase Glo luminescence assay. For orientation: In Kinase-Glo more light means more ATP remaining.
In data set [9] the target is Phosphatidylinositol 4,5-bisphosphate 3-kinase catalytic subunit gamma isoform (Homo sapiens, UniProt P48736). Briefly: Inhibition of recombinant human PI3Kgamma using PIP2 as substrate preincubated for 20 mins followed by substrate addition measured after 80 mins in presence of ATP by Kinase Glo luminescence assay. An outline of the steps: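 Enzyme IC50 against PI3Kγ, single determination (n=1).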

The target of data set [10] is Phosphatidylinositol 4,5-bisphosphate 3-kinase catalytic subunit alpha isoform (Homo sapiens, UniProt P42336). Briefly: Inhibition of recombinant human PI3Kalpha using PIP2 as substrate preincubated for 20 mins followed by substrate addition measured after 80 mins in presence of ATP by Kinase Glo luminescence assay.
In data set [11] the target is T2, Phosphatidylinositol 4,5-bisphosphate 3-kinase catalytic subunit delta isoform (Homo sapiens, UniProt O00329).
T2 sequence (O00329 whole entry): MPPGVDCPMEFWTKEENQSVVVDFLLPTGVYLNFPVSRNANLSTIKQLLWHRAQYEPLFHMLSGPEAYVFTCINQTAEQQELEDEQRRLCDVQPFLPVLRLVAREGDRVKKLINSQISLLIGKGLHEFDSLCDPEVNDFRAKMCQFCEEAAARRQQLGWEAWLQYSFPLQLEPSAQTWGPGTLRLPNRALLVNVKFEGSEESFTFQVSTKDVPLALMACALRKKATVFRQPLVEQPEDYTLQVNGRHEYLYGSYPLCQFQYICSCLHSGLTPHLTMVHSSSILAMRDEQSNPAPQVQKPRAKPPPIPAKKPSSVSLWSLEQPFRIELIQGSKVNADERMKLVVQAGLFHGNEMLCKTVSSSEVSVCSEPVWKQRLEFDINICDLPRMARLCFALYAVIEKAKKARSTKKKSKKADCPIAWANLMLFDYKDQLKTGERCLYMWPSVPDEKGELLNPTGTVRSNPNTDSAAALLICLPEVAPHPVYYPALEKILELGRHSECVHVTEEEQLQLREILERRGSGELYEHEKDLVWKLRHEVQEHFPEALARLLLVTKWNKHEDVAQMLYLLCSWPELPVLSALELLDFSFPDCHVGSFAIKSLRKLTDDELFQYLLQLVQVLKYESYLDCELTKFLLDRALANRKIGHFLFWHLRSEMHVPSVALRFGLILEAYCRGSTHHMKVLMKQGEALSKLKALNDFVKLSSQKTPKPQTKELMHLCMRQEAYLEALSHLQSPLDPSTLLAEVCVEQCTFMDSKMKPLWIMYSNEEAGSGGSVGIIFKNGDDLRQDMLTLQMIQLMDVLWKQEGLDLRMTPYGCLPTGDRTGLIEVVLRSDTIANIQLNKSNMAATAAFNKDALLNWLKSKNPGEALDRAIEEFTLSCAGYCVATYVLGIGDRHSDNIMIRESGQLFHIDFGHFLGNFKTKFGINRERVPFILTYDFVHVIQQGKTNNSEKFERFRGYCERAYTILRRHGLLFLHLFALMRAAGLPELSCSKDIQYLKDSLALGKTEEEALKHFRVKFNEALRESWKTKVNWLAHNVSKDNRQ
Briefly: Inhibition of recombinant human PI3Kdelta using PIP2 as substrate preincubated for 20 mins followed by substrate addition measured after 80 mins in presence of ATP by Kinase Glo luminescence assay.

The nature of data set [12]: Oral bioavailability in mouse blood at 30 umol/kg. It counts as ADME, organism-based.
Data set [13] can be described thus: Clearance in mouse blood at 5 umol/kg, iv or 30 umol/kg, po. It counts as ADME, organism-based.
Data set [14] is described as follows: Fraction unbound in human plasma. The format is ADME, cell-free. In a few lines:
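Plasma protein binding in mouse, dog or human plasma, reported as fraction unbound (%).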

Data set [15] is described as follows: Volume of distribution at steady state in mouse blood at 5 umol/kg, iv or 30 umol/kg, po. It counts as ADME, organism-based. The note with it: read-out: Vdss.
Data set [16] in a line: Intrinsic clearance in mouse hepatocytes assessed per million cells. The note with it: read-out: CLH. It counts as ADME, cell-based, Hepatocyte. An outline of the steps: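 Intrinsic clearance measured in mouse or dog hepatocytes, expressed as CL_int in […].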

T1 sequence (P42338 whole entry, canonical isoform): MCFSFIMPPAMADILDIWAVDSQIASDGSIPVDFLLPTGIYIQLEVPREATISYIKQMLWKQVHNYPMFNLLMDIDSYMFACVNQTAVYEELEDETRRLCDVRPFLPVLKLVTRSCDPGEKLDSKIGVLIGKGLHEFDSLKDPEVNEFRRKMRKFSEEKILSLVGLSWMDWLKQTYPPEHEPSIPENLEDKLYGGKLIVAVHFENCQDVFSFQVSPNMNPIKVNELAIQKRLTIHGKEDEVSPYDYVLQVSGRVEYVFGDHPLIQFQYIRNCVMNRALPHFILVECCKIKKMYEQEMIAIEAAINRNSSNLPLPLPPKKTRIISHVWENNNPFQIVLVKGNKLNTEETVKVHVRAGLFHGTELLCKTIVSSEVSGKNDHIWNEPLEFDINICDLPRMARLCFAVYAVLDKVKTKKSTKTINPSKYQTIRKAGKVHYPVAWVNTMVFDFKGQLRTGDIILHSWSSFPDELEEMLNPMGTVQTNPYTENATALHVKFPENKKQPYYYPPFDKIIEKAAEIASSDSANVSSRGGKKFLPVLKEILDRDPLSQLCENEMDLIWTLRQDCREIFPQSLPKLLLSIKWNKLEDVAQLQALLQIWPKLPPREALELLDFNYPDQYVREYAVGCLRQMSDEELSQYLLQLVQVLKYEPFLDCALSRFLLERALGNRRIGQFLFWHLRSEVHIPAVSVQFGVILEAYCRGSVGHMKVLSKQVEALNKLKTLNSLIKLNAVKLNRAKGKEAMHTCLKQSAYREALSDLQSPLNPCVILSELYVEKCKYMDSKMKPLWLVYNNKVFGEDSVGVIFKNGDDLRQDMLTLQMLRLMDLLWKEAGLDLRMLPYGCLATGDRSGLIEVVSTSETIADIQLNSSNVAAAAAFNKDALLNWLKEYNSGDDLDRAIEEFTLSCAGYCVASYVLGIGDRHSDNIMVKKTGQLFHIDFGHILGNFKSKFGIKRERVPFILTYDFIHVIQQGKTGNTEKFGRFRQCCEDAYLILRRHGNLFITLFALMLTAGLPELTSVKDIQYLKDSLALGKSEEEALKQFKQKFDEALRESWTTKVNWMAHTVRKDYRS
Chain of Phosphatidylinositol 4,5-bisphosphate 3-kinase catalytic subunit gamma isoform (P48736 whole entry, canonical isoform): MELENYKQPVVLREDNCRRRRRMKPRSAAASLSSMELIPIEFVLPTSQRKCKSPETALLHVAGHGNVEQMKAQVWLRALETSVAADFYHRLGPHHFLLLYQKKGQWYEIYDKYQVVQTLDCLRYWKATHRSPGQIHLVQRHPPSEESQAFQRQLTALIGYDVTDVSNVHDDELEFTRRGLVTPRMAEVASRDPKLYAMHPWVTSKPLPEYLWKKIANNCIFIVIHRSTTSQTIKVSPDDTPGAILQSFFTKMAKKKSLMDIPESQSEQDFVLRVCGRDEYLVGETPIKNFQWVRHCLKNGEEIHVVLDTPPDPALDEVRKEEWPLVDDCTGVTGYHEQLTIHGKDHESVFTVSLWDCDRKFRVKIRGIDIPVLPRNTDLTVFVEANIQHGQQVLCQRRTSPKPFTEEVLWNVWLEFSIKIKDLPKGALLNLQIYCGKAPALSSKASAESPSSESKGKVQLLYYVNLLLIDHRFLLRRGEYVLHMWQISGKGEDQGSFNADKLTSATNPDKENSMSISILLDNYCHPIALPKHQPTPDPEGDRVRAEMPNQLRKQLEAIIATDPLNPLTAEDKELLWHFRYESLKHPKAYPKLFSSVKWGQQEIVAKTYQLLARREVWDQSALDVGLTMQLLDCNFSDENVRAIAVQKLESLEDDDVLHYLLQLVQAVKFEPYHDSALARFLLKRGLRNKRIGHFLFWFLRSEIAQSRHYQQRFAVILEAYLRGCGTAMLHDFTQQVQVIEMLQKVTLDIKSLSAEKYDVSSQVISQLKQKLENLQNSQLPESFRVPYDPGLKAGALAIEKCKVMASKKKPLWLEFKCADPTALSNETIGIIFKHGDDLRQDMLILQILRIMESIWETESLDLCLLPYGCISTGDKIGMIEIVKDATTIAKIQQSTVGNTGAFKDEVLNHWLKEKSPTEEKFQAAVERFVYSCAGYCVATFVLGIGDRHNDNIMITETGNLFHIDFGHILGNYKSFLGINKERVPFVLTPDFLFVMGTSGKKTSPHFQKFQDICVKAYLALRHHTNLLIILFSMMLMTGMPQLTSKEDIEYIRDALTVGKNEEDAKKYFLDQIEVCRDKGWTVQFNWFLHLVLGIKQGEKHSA
Chain of Phosphatidylinositol 4,5-bisphosphate 3-kinase catalytic subunit alpha isoform (P42336 whole entry, canonical isoform): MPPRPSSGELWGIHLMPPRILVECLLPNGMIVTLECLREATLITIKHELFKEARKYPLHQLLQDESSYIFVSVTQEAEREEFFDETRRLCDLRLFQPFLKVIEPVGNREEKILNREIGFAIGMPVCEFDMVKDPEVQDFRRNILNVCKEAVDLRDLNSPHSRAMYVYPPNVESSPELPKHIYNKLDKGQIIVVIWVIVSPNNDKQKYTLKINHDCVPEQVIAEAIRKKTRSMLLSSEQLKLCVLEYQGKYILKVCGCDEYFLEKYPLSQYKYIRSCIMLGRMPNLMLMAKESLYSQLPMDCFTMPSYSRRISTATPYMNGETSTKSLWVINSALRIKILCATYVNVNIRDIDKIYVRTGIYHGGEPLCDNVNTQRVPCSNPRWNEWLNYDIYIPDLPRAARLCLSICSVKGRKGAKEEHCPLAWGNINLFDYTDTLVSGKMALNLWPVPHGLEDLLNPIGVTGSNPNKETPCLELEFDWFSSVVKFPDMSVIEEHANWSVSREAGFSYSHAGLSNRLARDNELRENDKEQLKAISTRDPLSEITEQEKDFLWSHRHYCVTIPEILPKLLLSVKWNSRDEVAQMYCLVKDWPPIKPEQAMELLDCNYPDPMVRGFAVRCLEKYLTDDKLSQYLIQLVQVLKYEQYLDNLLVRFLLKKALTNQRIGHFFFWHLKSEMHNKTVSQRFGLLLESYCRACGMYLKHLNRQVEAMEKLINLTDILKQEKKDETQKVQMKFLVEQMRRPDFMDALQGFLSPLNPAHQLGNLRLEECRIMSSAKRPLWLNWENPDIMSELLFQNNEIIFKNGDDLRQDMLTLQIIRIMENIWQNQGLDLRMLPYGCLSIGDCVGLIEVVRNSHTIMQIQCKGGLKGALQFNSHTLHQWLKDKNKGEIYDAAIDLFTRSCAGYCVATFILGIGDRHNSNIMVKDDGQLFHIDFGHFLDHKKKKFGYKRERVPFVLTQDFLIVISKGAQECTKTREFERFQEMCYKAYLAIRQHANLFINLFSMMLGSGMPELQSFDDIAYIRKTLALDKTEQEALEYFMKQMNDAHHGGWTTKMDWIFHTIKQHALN

The term logD denotes the decadic logarithm of the distribution of all forms, ionised or not, between an organic phase and buffer at a given pH. A higher logD goes with a more lipophilic compound. In [1], `Cc1cc([C@@H](C)Nc2ccccc2)c2nc(N3CCOCC3)cc(=O)n2c1` had a logD of 3.6.

The AUC is the area under the concentration-time curve, a measure of exposure. Low readings indicate low exposure, high ones high exposure. What is called IC50 is the concentration that inhibits the measured activity by half. Compound `CN(C)C(=O)c1cc(C2CCCN2c2ccccc2)c2oc(N3CCOCC3)cc(=O)c2c1` (racemic) gave an AUC in [2] of 6 µM·h. The IC50 in data set [3] is 480 nM. The hepatocyte CLint in data set [4] stood at 11 µL/min/1e6 cells.

A word on the Papp A→B: it is how fast a substance crosses the layer from the apical side. Turning to `CN1CCN(C(=O)c2cc([C@H]3CCCN3c3cc(F)cc(F)c3)c3oc(N4CCOCC4)cc(=O)c3c2)CC1`, the values for the IC50 in [5] and in [3] were 2.3 nM and 250 nM, respectively. The logD in data set [1] worked out at 2.3. For the same compound, the Papp A→B in [6] came to 3.3 ×10⁻⁶ cm/s. The hepatocyte CLint in data set [4] worked out at 11 µL/min/1e6 cells.

Turning to `CN(C)C(=O)c1cc(C2CCCN2c2cc(F)cc(F)c2)c2oc(N3CCOCC3)cc(=O)c2c1` (racemic), in data set [2], the AUC was 2.4 µM·h. Besides, the results for the IC50 in [5] and in data set [3] were 1.2 nM and 150 nM, respectively. Further, in data set [1], the logD came out at 2.7. For the same compound, in data set [6], the Papp A→B came to 33 ×10⁻⁶ cm/s. The hepatocyte CLint in data set [4] was 17 µL/min/1e6 cells.

`CN(C)C(=O)c1cc([C@H]2CCCN2c2ccc(F)cc2)c2oc(N3CCOCC3)cc(=O)c2c1` registered an AUC in data set [2] of 1 µM·h. Moreover, the IC50 in [5] is 3.4 nM; in [8], 6.7 nM; in data set [9], 330 nM; in data set [10], 24 nM; in [3] it was 180 nM; in [11] it was 8.2 nM. The Ratio IC50 in data set [7] was 50. Also, the hepatocyte CLint in [4] came out at 14 µL/min/1e6 cells.

On to `CN(C)C(=O)c1cc([C@H]2CCCN2c2cccc(F)c2)c2oc(N3CCOCC3)cc(=O)c2c1`, for which the IC50 in data set [5] was found to be 1.2 nM; in [3] it was 91 nM. The compound further displayed a logD in data set [1] of 2.5. For the same compound, the hepatocyte CLint in [4] came to 15 µL/min/1e6 cells.

Take `CN(CCO)C(=O)c1cc(C2CCCN2c2cc(F)cc(F)c2)c2oc(N3CCOCC3)cc(=O)c2c1` (racemic): the AUC in data set [2] is 0.3 µM·h. Moreover, the IC50 is 2 nM in data set [5] and 870 nM in [3]. This compound registered a logD in data set [1] of 2. Moreover, the Papp A→B in data set [6] came out at 2.6 ×10⁻⁶ cm/s. Further, in data set [4], the hepatocyte CLint worked out at 4 µL/min/1e6 cells.

As to `O=C(c1cc(C2CCCN2c2ccc(F)cc2)c2oc(N3CCOCC3)cc(=O)c2c1)N1CCOCC1` (single isomer, unassigned), the IC50 in [5] stood at 4.5 nM; in data set [3] it was 1200 nM. For the same compound, in data set [1], the logD amounted to 2.2. The hepatocyte CLint in data set [4] turned out to be 8 µL/min/1e6 cells.

`O=C(c1cc(C2CCCN2c2cc(F)cc(F)c2)c2oc(N3CCOCC3)cc(=O)c2c1)N1CCC(O)CC1` (racemic): the IC50 in [5] is 3 nM; in data set [3], 630 nM. The compound further returned a logD in [1] of 2.3. In addition, the hepatocyte CLint in [4] is under 3 µL/min/1e6 cells.

The term bioavailability denotes dose-corrected exposure relative to a reference, in per cent. As usually defined, the fraction unbound is the share of the substance not bound to proteins or other matrix. As for `O=C(c1cc([C@H]2CCCN2c2cccc(F)c2)c2oc(N3CCOCC3)cc(=O)c2c1)N1CCOCC1`, the bioavailability in data set [12] was found to be 18%. Besides, the AUC in data set [2] was 1.7 µM·h. The IC50 in data set [5] is 2.8 nM; in data set [8], 6.1 nM; in data set [9] it was 340 nM; in data set [10] it was 19 nM; in [3], 300 nM; in data set [11] it was 5.1 nM. Besides, in [1], the logD amounted to 2.2. Besides, in data set [6], the Papp A→B amounted to 14 ×10⁻⁶ cm/s. This compound gave a clearance in [13] of 47 mL/min/kg. The same compound registered a fraction unbound in data set [14] of 0.11. The Vd in data set [15] was found to be 0.9 L/kg. The hepatocyte CLint in data set [4] was 6 µL/min/1e6 cells; in [16], 134 µL/min/1e6 cells.
